The results in this text go back to PubChem BioAssay.

Activity calls are given as the source filed them.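 The calls were made as follows, unless noted: active = visual image review flags a hit and inhibition of aggregation exceeds 20%; inconclusive = visual hit but inhibition at or below 20%; inactive = no hit on visual image review.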

Assay [1] in a line: inhibitors of TNFa-induced NFkB p65 translocation, primary screen, imaging, HUVEC, MLSMR starter and 10KST1 sets (AID 438;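 active = inhibition above 20% together with a positive visual image hit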;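 also: compound added about 3h40 before a 20 min TNFalpha stimulation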;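 as to inhibition: signal is the nuclear over cytoplasmic p65 intensity ratio per well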). The conditions noted are these: HUVEC TNFa-induced p65 nuclear translocation; cell count: measured here: nuclei count (cytotoxicity indicator), at 2.08 µM; inhibition: at 2 µM, stronger effect = higher value, 0% TNFa-plus-vehicle, 100% no-TNFa wells.
Assay [2] can be described thus: inhibitors of mutant huntingtin aggregation, primary screen, imaging, exon1htt(103Q)mCFP cells, high-content imaging (AID 483).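 Also: compound exposure lasted 3 days before fixation.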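 As to nuclei count: percent of the per-plate median nuclei count of sample wells.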 The conditions noted are these: exon1htt(103Q)mCFP cell line, aggregate imaging, at 2 µM; inhibition of aggregation: stronger effect = higher value; nuclei count: measured here: cell count, toxicity.
Assay [3] is described as follows: inhibitors of E-selectin induction by TNFa, primary screen, imaging, HUVEC, immunofluorescence, MLSMR starter and 10KST1 sets (AID 487;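 active = visually confirmed hit in the image check and inhibition above 20%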;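 as to inhibition: signal is fraction of cell area covered by stained E-selectin grains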;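 as to nuclei count: 100% = median nuclei count of all wells on the same plate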). The following applies: HUVEC TNFalpha-induced E-selectin immunofluorescence imaging, at 2 µM; inhibition: stronger effect = higher value; nuclei count: measured here: cell number, toxicity.
The target in assay [4] is Voltage-gated potassium channel subunit beta-2 (Rattus norvegicus) (UniProt P62483). Briefly: KvBeta enzyme negative modulators, primary screen, biochemical, NADPH fluorescence (AID 622;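 active = fluorescence slope higher than the sample average by over 3 SD, cut at about -0.22 in these data, passing the limit was not always enough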;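 also: slope of raw intensity against log time taken from 70 to 1610 s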). The following applies: recombinant KvBeta, 4-cyanobenzaldehyde reduction, at 10 µM, stronger effect = higher value.
Chain of Voltage-gated potassium channel subunit beta-2 (Rattus norvegicus) (P62483 whole entry, looked up): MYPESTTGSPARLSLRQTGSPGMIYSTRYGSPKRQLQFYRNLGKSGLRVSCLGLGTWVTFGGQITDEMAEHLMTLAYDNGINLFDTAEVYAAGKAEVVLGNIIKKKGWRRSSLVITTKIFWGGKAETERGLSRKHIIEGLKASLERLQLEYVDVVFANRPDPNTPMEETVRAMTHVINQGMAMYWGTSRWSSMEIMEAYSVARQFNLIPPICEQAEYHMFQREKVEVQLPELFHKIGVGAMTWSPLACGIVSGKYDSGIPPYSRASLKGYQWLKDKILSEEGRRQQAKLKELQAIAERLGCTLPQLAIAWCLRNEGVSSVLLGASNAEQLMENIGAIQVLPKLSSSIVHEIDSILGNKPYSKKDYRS
Assay [5] has the same target. The assay is described as follows: KvBeta positive modulators, primary screen, biochemical, NADPH fluorescence (AID 623;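 active = NADPH fluorescence slope more negative than the mean of all samples by about 3 SD, 99.7% confidence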;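 also: fluorescence intensity change per second fitted from 20 to 320 s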). The following applies: Recombinant KvBeta, NADPH fluorescence decrease slope, 10 min; at 10 µM; stronger effect = lower value.
In assay [6] the target is Muscarinic acetylcholine receptor M4 (Homo sapiens) (UniProt P08173). The assay is described as follows: compounds altering M4/GIRK thallium flux, either direction, primary screen, M4 allosteric agonist project, cell-based, HEK293 M4/GIRK, BTC-AM (AID 625;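 active = fluorescence slope after compound addition differing from the mean of all tested samples at 99.7% confidence, mostly higher but some lower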;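 also: thallium influx through GIRK channels coupled to M4 in HEK293 cells with BTC-AM dye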). The following applies: at 10 µM, actives lie on both sides. The method, boiled down:
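Material: HEK293 cells with M4 receptor and GIRK channels; Times: cells overnight at 37 °C, BTC-AM loading 1 h, reads 2 min total; Technique: kinetic BTC-AM fluorescence sampled at 1 Hz, 10 s pre-addition baseline; Read-out basis: slope over 15–24 s of trace normalized to starting intensity; Controls: carbachol positive, DMSO negative.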

Assay [7] can be described thus: inhibitors of Sendai virus-induced IRF3 signaling, primary screen, TLR/RLR signaling modifier project, cell-based, Sendai virus stimulus, luciferase, 10K MLSCN set (AID 602276;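 active = inhibition at or above 50% at 10 µM; inactive = inhibition below 50%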;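 also: firefly luciferase from ISG56 promoter only with Renilla not read in this screen; 0% = Sendai virus plus DMSO and 100% = medium plus DMSO without virus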). The conditions noted are these: HEK293 RL24 IRF3 luciferase reporter, at 10 µM, stronger effect = higher value.
Assay [8] can be described thus: inhibitors of poly I:C-induced TLR3 signaling, primary screen, cell-based, poly I:C stimulus, luciferase, 10K MLSCN set (AID 602277;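 active = inhibition of the reporter signal at or above 50%; inactive = inhibition below 50%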). The following applies: HEK293-TLR3 RL24 IRF3 luciferase reporter, at 10 µM, stronger effect = higher value.

Chain of Muscarinic acetylcholine receptor M4 (Homo sapiens) (P08173 whole entry, looked up): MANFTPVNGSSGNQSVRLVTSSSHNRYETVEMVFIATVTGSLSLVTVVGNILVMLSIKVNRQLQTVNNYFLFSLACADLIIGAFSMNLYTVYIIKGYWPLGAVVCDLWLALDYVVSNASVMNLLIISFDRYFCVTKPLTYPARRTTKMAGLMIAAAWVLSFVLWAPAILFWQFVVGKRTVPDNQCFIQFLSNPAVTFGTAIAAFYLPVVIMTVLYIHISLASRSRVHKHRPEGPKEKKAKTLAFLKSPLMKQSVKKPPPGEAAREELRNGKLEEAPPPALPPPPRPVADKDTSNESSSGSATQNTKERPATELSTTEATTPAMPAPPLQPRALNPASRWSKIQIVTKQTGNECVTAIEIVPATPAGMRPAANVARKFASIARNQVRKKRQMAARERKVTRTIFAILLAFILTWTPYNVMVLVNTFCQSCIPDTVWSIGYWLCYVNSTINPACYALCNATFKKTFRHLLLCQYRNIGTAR

For the compound `O=C(OCC#CCSc1nc2ccccc2o1)c1ccco1`, the cell count in assay [1] is 541. Besides, the inhibition in assay [1] is 6.7% (inactive); in assay [3] it was -7.3% (inactive); in assay [7] it was -2.28% (inactive); in assay [8], -8.72% (inactive). In addition, the inhibition of aggregation in assay [2] was -4.7% (inactive). Besides, the nuclei count stood at 111% in assay [2] and 116% in assay [3]. In addition, the figures for the fluorescence slope in assay [4] and in assay [6] were -0.405 (inactive) and 0.00568 (inactive), respectively. The NADPH fluorescence slope in assay [5] is 1.4e-05 (inactive).
Take `COC(=O)C(C)C1Sc2ccccc2NC1=O` (centres undefined): the cell count in assay [1] was determined as 306. Further, the inhibition in assay [1] was 3.6% (inactive); in assay [3], -37.7% (inactive); in assay [7], 12.5% (inactive); in assay [8], -8.12% (inactive). The inhibition of aggregation in assay [2] was -4.9% (inactive). In addition, the nuclei count in assay [2] was found to be 89.5%; in assay [3], 131%. The fluorescence slope was -0.28 (inactive) in assay [4] and 0.00684 (inactive) in assay [6]. In addition, the NADPH fluorescence slope in assay [5] is -5.2e-05 (inactive).
Regarding `C[C@H](NC(=O)Nc1cccc(C(F)(F)F)c1)C(=O)O`, the cell count in assay [1] was 759. The inhibition in assay [1] was 0.4% (inactive); in assay [3], -1.7% (inactive); in assay [7], 27.2% (inactive); in assay [8], 22.6% (inactive). Further, the inhibition of aggregation in assay [2] is 14.4% (inactive). Moreover, the nuclei count in assay [2] stood at 98%; in assay [3] it was 92.5%. For the same compound, the fluorescence slope in assay [4] was -0.547 (inactive); in assay [6], 0.00427 (inactive). For the same compound, the NADPH fluorescence slope in assay [5] is 1.5e-05 (inactive).
As to `CCn1c(Cc2ccccc2)nnc1SCC(=O)Nc1nc2ccccc2s1`, the cell count in assay [1] came to 741. For the same compound, the inhibition in assay [1] was -0.5% (inactive); in assay [3], -24.9% (inactive); in assay [7], 18.4% (inactive); in assay [8], 17.4% (inactive). Further, the inhibition of aggregation in assay [2] is -25.5% (inactive). For the same compound, the nuclei count in assay [2] was 115%; in assay [3] it was 97.6%. In addition, the fluorescence slope in assay [4] is -0.469 (inactive); in assay [6], 0.00499 (inactive). For the same compound, in assay [5], the NADPH fluorescence slope was -4.8e-05 (inactive).
Consider `COCCn1c(=NC(=O)CSC(C)=O)sc2cc(F)ccc21`, for which the cell count in assay [1] amounted to 426. For the same compound, the inhibition in assay [1] is -6.2% (inactive); in assay [3] it was -22% (inactive); in assay [7] it was 13.7% (inactive); in assay [8], 22.7% (inactive). Also, the inhibition of aggregation in assay [2] is 33.6% (inactive). Also, the figures for the nuclei count in assay [2] and in assay [3] were 93.7% and 106%, respectively. The fluorescence slope is -0.379 (inactive) in assay [4] and 0.00556 (inactive) in assay [6]. Moreover, the NADPH fluorescence slope in assay [5] is 4.1e-05 (inactive).
Regarding `Cc1oc2c(CN3CCCC3)c(O)ccc2c(=O)c1-c1ccccc1`, the cell count in assay [1] came out at 243. Also, the inhibition in assay [1] was 3.8% (inactive); in assay [3] it was -46% (inactive); in assay [7], 14% (inactive); in assay [8], 24.5% (inactive). For the same compound, the inhibition of aggregation in assay [2] was 6.5% (inactive). The nuclei count was found to be 96.3% in assay [2] and 97.7% in assay [3]. In addition, the values for the fluorescence slope in assay [4] and in assay [6] were -0.0276 (active) and 0.00581 (inactive), respectively. Besides, the NADPH fluorescence slope in assay [5] is 8.9e-06 (inactive).
For the compound `Cc1cc(NC(=O)CS(=O)(=O)c2cn(Cc3cccc(F)c3)c3ccccc23)no1`, in assay [1], the cell count worked out at 815. Also, the inhibition in assay [1] was -6.6% (inactive); in assay [3], -94.1% (inactive); in assay [7] it was 11.5% (inactive); in assay [8], 0.399% (inactive). Further, in assay [2], the inhibition of aggregation was 6.9% (inactive). Moreover, the nuclei count stood at 116% in assay [2] and 107% in assay [3]. For the same compound, the fluorescence slope was -0.262 (inactive) in assay [4] and 0.00574 (inactive) in assay [6]. Also, in assay [5], the NADPH fluorescence slope is -2.4e-05 (inactive).
For the compound `Cc1cc(C(=O)O)ccc1-n1c(C)ccc1C`, the cell count in assay [1] came out at 332. Also, the inhibition was -3.7% (inactive) in assay [1], -88.3% (inactive) in assay [3], 14.8% (inactive) in assay [7] and 20% (inactive) in assay [8]. The inhibition of aggregation in assay [2] is 0.1% (inactive). For the same compound, the nuclei count in assay [2] turned out to be 106%; in assay [3], 118%. The figures for the fluorescence slope in assay [4] and in assay [6] were -0.554 (inactive) and 0.00607 (inactive), respectively. Further, the NADPH fluorescence slope in assay [5] was -3.5e-05 (inactive).
With `CCc1cc(C)cc(OCCNC(=O)c2ncn[nH]2)c1`, the cell count in assay [1] was 473. For the same compound, the inhibition is 3% (inactive) in assay [1], 31.1% (inactive) in assay [3], 12% (inactive) in assay [7] and 18.1% (inactive) in assay [8]. Further, the inhibition of aggregation in assay [2] is 3.2% (inactive). Also, the nuclei count in assay [2] came out at 93.5%; in assay [3], 88.4%. Also, the fluorescence slope in assay [4] is -0.592 (inactive); in assay [6], 0.00585 (inactive). Further, in assay [5], the NADPH fluorescence slope is -1.9e-06 (inactive).
As to `CC1(C)NC(=O)N(CCCOc2ccc(Br)cc2Cl)C1=O`, the cell count in assay [1] came out at 278. The inhibition in assay [1] was -10% (inactive); in assay [3], -4.9% (inactive); in assay [7], -28.8% (inactive); in assay [8], -113% (inactive). In assay [2], the inhibition of aggregation was -8.8% (inactive). Also, the nuclei count amounted to 110% in assay [2] and 119% in assay [3]. Also, the fluorescence slope in assay [4] was -0.458 (inactive); in assay [6] it was 0.00559 (inactive). Besides, the NADPH fluorescence slope in assay [5] was -2.9e-06 (inactive).
`CC(n1cnnn1)C12CC3CC(CC(C3)C1)C2` (centres undefined): in assay [1], the cell count is 555. In addition, the inhibition in assay [1] is 1.3% (inactive); in assay [3], 16.7% (inactive); in assay [7], 16.5% (inactive); in assay [8] it was 32.3% (inactive). The inhibition of aggregation in assay [2] is 0.3% (inactive). Moreover, the nuclei count in assay [2] was found to be 106%; in assay [3], 114%. Besides, the fluorescence slope in assay [4] is -0.495 (inactive); in assay [6] it was 0.00589 (inactive). Besides, in assay [5], the NADPH fluorescence slope is 0.000168 (inactive).
Consider `O=C(CS(=O)(=O)Cc1ccccc1)N1CCc2ccccc2C1`, for which the cell count in assay [1] stood at 753. The inhibition in assay [1] is -0.7% (inactive); in assay [3], -110% (inactive); in assay [7], -17.6% (inactive); in assay [8] it was -31.5% (inactive). Besides, the inhibition of aggregation in assay [2] was 13.8% (inactive). The nuclei count in assay [2] was 97.8%; in assay [3] it was 124%. Also, the results for the fluorescence slope in assay [4] and in assay [6] were -0.529 (inactive) and 0.00542 (inactive), respectively. In assay [5], the NADPH fluorescence slope was -4.4e-05 (inactive).
Turning to `COc1ccccc1C1C(C(C)=O)=C(O)C(=O)N1CCc1ccccc1` (centres undefined), in assay [1], the cell count is 373. Further, the inhibition in assay [1] is 9.5% (inactive); in assay [3] it was -33.5% (inactive); in assay [7], 10.7% (inactive); in assay [8], 18.1% (inactive). Besides, the inhibition of aggregation in assay [2] is -6.3% (inactive). Besides, the nuclei count in assay [2] was determined as 105%; in assay [3], 103%. In addition, the fluorescence slope in assay [4] is -0.549 (inactive); in assay [6], 0.00483 (inactive). Moreover, the NADPH fluorescence slope in assay [5] was -3.7e-05 (inactive).
With `Cc1cc(NC(=O)C2CCCC2)nc2c1c(=O)oc1ccccc12`, the cell count in assay [1] is 601. In addition, the inhibition in assay [1] is -3.4% (inactive); in assay [3] it was -16.3% (inactive); in assay [7], 7.38% (inactive); in assay [8], 9.88% (inactive). The inhibition of aggregation in assay [2] was 12.4% (inactive). For the same compound, the nuclei count in assay [2] worked out at 98.2%; in assay [3], 106%. In addition, the fluorescence slope in assay [4] is -0.578 (inactive); in assay [6] it was 0.00687 (inactive). In addition, in assay [5], the NADPH fluorescence slope is -4.4e-05 (inactive).
